In ChEMBL document CHEMBL3244313, “Synthesis of some carbon-3 substituted 1,4-benzodiazepin-2-ones and their central nervous system effects” (J Med Chem, 1979):
The source made the active and inactive calls. No cut-off for these calls is given here.

Assays:
[1] = Toxicity in po dosed albino Swiss-Webster mouse; format: organism-based; details: in vivo
Mus musculus [2] = test: Anticonvulsant activity in po dosed albino Swiss-Webster mouse assessed as reduction of pentylenetetrazole-induced seizure; format: functional, organism-based
Procedure, shortened: (§1)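 Oral dosing in male and female albino Swiss-Webster mice weighing 25–30 g, six mice per group. ED50 determined with 95% confidence limits.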

[3] = 1-Octanol-aqueous phosphate buffer partition coefficient, log P of the compound at pH 7.35; format: physicochemical
Procedure, shortened: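 Concentrations in each phase (C_oct, C_w) measured by UV spectrophotometry. P_oct = C_oct/C_w, reported as log P_oct.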

Mus musculus [4] = test: Potency index, ratio of chlordiazepoxide ED50 to compound ED50 for hypnotic activity in po dosed albino Swiss-Webster mouse; format: functional
Mus musculus [5] = test: Anticonvulsant activity in po dosed albino Swiss-Webster mouse assessed as reduction of maximum electro shock-induced seizure; format: functional, organism-based; procedure, shortened: as §1
Mus musculus [6] = test: Muscle relaxing activity in po dosed albino Swiss-Webster mouse; format: functional, organism-based; procedure, shortened: as §1
Mus musculus [7] = test: Potency index, ratio of chlordiazepoxide ED50 to compound ED50 for behavioral activity in po dosed albino Swiss-Webster mouse by fighting test; format: functional
Mus musculus [8] = test: Anticonvulsant activity in po dosed albino Swiss-Webster mouse assessed as reduction of minimum electro shock-induced seizure; format: functional, organism-based; procedure, shortened: as §1
Mus musculus [9] = test: Potency index, ratio of chlordiazepoxide ED50 to compound ED50 for muscle relaxing activity in po dosed albino Swiss-Webster mouse; format: functional
Mus musculus [10] = test: Potency index, ratio of chlordiazepoxide ED50 to compound ED50 for anticonvulsant activity in po dosed albino Swiss-Webster mouse assessed as reduction of minimum electro shock-induced seizure; format: functional
Mus musculus [11] = test: Potency index, ratio of chlordiazepoxide ED50 to compound ED50 for anticonvulsant activity in po dosed albino Swiss-Webster mouse assessed as reduction of maximum electro shock-induced seizure; format: functional
Mus musculus [12] = test: Potency index, ratio of chlordiazepoxide ED50 to compound ED50 for anticonvulsant activity in po dosed albino Swiss-Webster mouse assessed as reduction of pentylenetetrazole-induced seizure; format: functional

SMILES | LD50 [1] | Activity (Mus musculus [2]) | logD [3] | Ratio ED50 (Mus musculus [4]) | Activity (Mus musculus [5]) | Activity (Mus musculus [6]) | Ratio ED50 (Mus musculus [7]) | Activity (Mus musculus [8]) | Ratio ED50 (Mus musculus [9]) | Ratio ED50 (Mus musculus [10]) | Ratio ED50 (Mus musculus [11]) | Ratio ED50 (Mus musculus [12])
CC1(C)OCC(COC2N=C(c3ccccc3Cl)c3cc(Cl)ccc3NC2=O)O1 (centres undefined) | 7590 µmol/kg | inactive | 2.48 | 2 | inactive | inactive | 2.3 | inactive | – | – | – | –
CC(=O)OC[C@H]1O[C@H](OCCOC2N=C(c3ccccc3)c3cc(Cl)ccc3NC2=O)[C@H](OC(C)=O)[C@@H](OC(C)=O)[C@@H]1OC(C)=O (mixture of isomers) | 17300 µmol/kg | – | – | 0.9 | – | – | 1.78 | – | 0.68 | 0.98 | 3.6 | 13.4
O=C1Nc2ccc(Cl)cc2C(c2ccccc2Cl)=NC1OCC(O)CO (centres undefined) | 7820 µmol/kg | – | 1.96 | 0.58 | – | – | 15.3 | – | 1.25 | 0.86 | 4.68 | 36.8
O=C1Nc2ccc(Cl)cc2C(c2ccccc2)=NC1OCCO (centres undefined) | 18100 µmol/kg | – | 1.99 | 0.35 | – | – | 1.7 | – | 1.3 | 0.4 | 0.58 | 10.3
CNC1=Nc2ccc(Cl)cc2C(c2ccccc2)=[N+]([O-])C1 [CHLORDIAZEPOXIDE] | – | – | 2.5 | – | – | – | – | – | – | – | – | –
O=C1Nc2ccc(Cl)cc2C(c2ccccc2)=NC1OC(=O)C(Cl)(Cl)Cl (centres undefined) | 6850 µmol/kg | – | – | 0.73 | – | – | 1.92 | – | 1.6 | 1.32 | 5.7 | 16.5
CC1(C)OCC(COC2N=C(c3ccccc3)c3cc(Cl)ccc3NC2=O)O1 (centres undefined) | 9980 µmol/kg | inactive | 2.14 | 0.52 | inactive | inactive | 1.7 | inactive | – | – | – | –
O=C1Nc2ccc(Cl)cc2C(c2ccccc2)=NC1OCC(O)CO (centres undefined) | 16600 µmol/kg | – | 1.71 | 0.51 | – | – | 1.4 | – | 0.7 | 0.52 | 2.3 | 12.5
O=C1Nc2ccc(Cl)cc2C(c2ccccc2Cl)=NC1OCCO (centres undefined) | 9360 µmol/kg | – | 2.04 | 0.65 | – | – | 17.8 | – | 1.86 | 2.8 | 1.2 | 33.6
CN1C(=O)C(OC(=O)C(Cl)(Cl)Cl)N=C(c2ccccc2)c2cc(Cl)ccc21 (centres undefined) | 5600 µmol/kg | – | – | 0.9 | – | – | 1.3 | – | 1.93 | 1.62 | 5.2 | 15.3
CN1C(=O)C(OCCO)N=C(c2ccccc2)c2cc(Cl)ccc21 (centres undefined) | 17400 µmol/kg | – | 1.98 | 0.4 | – | – | 1.5 | – | 1.1 | 8.3 | 0.8 | 12.5
CN1CCN=C(c2ccccc2)c2cc(Cl)ccc21 [MEDAZEPAM] | 5240 µmol/kg | – | 4.05 | 0.3 | – | – | 1 | – | 1.3 | 0.32 | 0.81 | 6.2
CC(=O)OC[C@H]1O[C@@H](OCCOC2N=C(c3ccccc3)c3cc(Cl)ccc3NC2=O)[C@H](OC(C)=O)[C@@H](OC(C)=O)[C@@H]1OC(C)=O (mixture of isomers) | 17200 µmol/kg | – | – | 0.76 | – | – | 1.83 | – | 0.75 | 1.02 | 3.4 | 13.8
CN1C(=O)C(OCC(O)CO)N=C(c2ccccc2)c2cc(Cl)ccc21 (centres undefined) | 16000 µmol/kg | – | 1.74 | 0.42 | – | – | 1 | inactive | 0.8 | – | 0.38 | 10.3
CN1C(=O)C(OCC2COC(C)(C)O2)N=C(c2ccccc2)c2cc(Cl)ccc21 (centres undefined) | 9160 µmol/kg | inactive | 2.37 | 2.3 | inactive | inactive | 1.9 | inactive | – | – | – | –
